NPY1 pot ag = NPY-Y1 receptor potentiators or agonists, primary screen, cell-based; Neuropeptide Y receptor type 1 (Homo sapiens), P25929; NPY-Y1 expressing cells, potentiator/agonist activation; activation, % at 3.6 µM; actives 0.37% (n = 220,000); in the data active means activation above about 33%, passing the limit was not always enough;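 further: cells stimulated with NPY at EC10 then isoproterenol at EC100; 0% = low agonist plus stimulus and 100% = saturating agonist plus stimulus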
Target sequence (P25929 whole entry, looked up): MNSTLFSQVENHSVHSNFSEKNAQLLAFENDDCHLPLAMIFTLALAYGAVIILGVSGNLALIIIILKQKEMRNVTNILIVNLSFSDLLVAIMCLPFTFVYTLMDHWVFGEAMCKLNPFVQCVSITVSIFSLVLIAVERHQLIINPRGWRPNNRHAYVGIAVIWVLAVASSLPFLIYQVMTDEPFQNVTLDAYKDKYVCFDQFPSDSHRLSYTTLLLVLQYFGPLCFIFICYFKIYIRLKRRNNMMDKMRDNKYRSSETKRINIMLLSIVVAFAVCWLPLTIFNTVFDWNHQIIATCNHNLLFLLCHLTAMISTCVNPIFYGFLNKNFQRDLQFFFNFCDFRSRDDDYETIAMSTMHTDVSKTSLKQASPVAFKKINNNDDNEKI
NPY Y1 blocker = NPY-Y1 receptor antagonists, primary screen, cell-based | Neuropeptide Y receptor type 1 (Homo sapiens), P25929 | HEK293-CNG Y1 cells, membrane potential fluorescence; NPY at EC95, then isoproterenol | inhibition, % at 3.6 µM | actives 1% (n = 200,000) | AID 1040, 2008;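 active means inhibition above the campaign mean inhibition of all tested compounds plus 3 SD, cut at about 20% in these data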;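 further: 0% = DMSO wells given NPY plus isoproterenol and 100% = isoproterenol alone without NPY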
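Material: Y1- and CNG-channel-expressing HEK293 cells / Probe or stimulus: NPY 25 nM then isoproterenol 1 µM plus Ro 20-1724 25 µM / Doses: 3.6 µM single dose, DMSO 0.4% / Schedule: compound incubation 1 h at room temperature, readout 45 min post-stimulation / Signal: membrane potential fluorescence / Benchmarks: isoproterenol-only wells as full block versus NPY-plus-isoproterenol wells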
NPY2 pot ag = NPY-Y2 potentiators or agonists, primary screen, cell-based. activation, % at 3.6 µM. actives 0.45% (n = 220,000). Neuropeptide Y receptor type 2 (Homo sapiens), P49146. cells expressing NPY-Y2, potentiator/agonist read-out; in the data active means activation above about 27%;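 further: cells stimulated with NPY near EC25 plus isoproterenol at EC100; 0% = vehicle plus submaximal agonist and 100% = vehicle plus saturating agonist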
EP2 mod = EP2 receptor modulators, cAMP readout, primary screen, cell-based, HTRF cAMP, PGE2 stimulation; induction, % at 25 µM; EP2-expressing cells, cAMP HTRF FRET, PGE2 co-stimulation; AID 940, 2007; actives 0.83% (n = 260,000);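 active means compounds whose cAMP rise, as percent of the full-agonist control response, exceeds 60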;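 further: rat C6 glioma line stably carrying human EP2 under a CMV promoter; the protocol text gives 20 µM as final concentration; 100% = response of wells given 1 µM PGE2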
EP2 antag = human EP2 receptor antagonists, primary screen, TR-FRET cAMP, C6 glioma cells | Prostaglandin E2 receptor EP2 subtype (Homo sapiens), P43116 | C6 glioma cells expressing human EP2; cells stimulated with saturating PGE2 | inhibition, % at 25 µM | actives 0.52% (n = 260,000);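 active means percent inhibition above 40 after rounding to a whole number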;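 further: rat C6 glioma host cells with rolipram phosphodiesterase inhibitor present; the protocol text gives 20 µM as final concentration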
NPY-Y2 antag = NPY-Y2 receptor antagonists, primary screen, cell-based; NPY-Y2 expressing cells, antagonist mode; inhibition, % at 2.7 µM; actives 0.99% (n = 140,000); in the data active means inhibition above about 17%;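 further: 0% = vehicle with agonist challenge and 100% = reference antagonist with challenge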
* marks the source's active call; other numbers are inactive results; x = no result given; ! = a repeat was not active. This is a sample that favours compounds with a hit; in the whole collection about 2.8% have one here.

SMILES | NPY1 pot ag | NPY Y1 blocker | NPY2 pot ag | EP2 mod | EP2 antag | NPY-Y2 antag
CCn1c(CNc2ccc(F)cc2)nnc1SCC(=O)Nc1ccc(C)cc1Br | x | x | x | 1 | 2 | x
COc1ccc(-c2ccc(-c3nnn(CC(=O)Nc4ccccc4Br)n3)cc2)cc1 | x | x | x | -9 | 6 | x
O=C(N/N=C/c1ccccc1)c1sccc1OCc1ccc(F)cc1 | -12 | 1 | -19 | 16 | 7 | 20*
Cc1cc(OCC(O)CNC(C)(C)C)ccc1Cl (centres undefined) | 110* | -14 | 102* | -24 | 9 | x
O=C(CSc1ccc(-c2nc3ccccc3[nH]2)cn1)Nc1cccc(F)c1 | x | x | x | -92 | 49* | x
COc1cccc(-c2cc(C(F)(F)F)nc(N3CCOCC3)n2)c1 | -41 | 18 | -29 | 35 | 6 | 6
NC(N)=N/N=C/c1ccc(OCc2ccc(Cl)cc2)cc1 | -36 | 11 | -22 | -24 | 64* | 6
Cc1ccc(S(=O)(=O)N2CCCC(C(=O)NC(C)(C)C)C2)cc1 (centres undefined) | x | x | x | -6 | 16 | x
COC(=O)[C@H](Cc1ccccc1)NC(=O)O[C@H]1C(=O)c2ccc(OC)cc2O[C@@H]1c1ccc2c(c1)OCO2 | -14 | -6 | 3 | 0 | 51* | 0
COc1ccccc1CC(=O)Nc1nc2c(s1)CCc1c-2cnn1C | x | x | x | -94 | 7 | x
Cc1cccc(N=N/C(=C\O)C(=O)c2cccs2)c1 | -10 | -7 | -6 | 64* | 7 | x
CCS(=O)(=O)Nc1ccc(C2=NN(C(=O)c3ccco3)C(c3cccc(F)c3)C2)cc1 (centres undefined) | 35 | -6 | 35* | -41 | 8 | x
CCOc1ccc(N(C(=O)c2ccco2)C(C(=O)NC2CCCC2)c2ccccc2)cc1 (centres undefined) | x | x | x | 61* | 6 | x
Nc1cc2c(nc3c4ccccc4c(N)cc3[n+]2-c2cccc3ccccc23)c2ccccc12 (tested in a mixture with another compound) | x | x | x | -9 | 54* | x
N=c1n(CCN2CCCCC2)c2ccccc2n1CC(O)c1ccc(Cl)c(Cl)c1 (centres undefined) | -37 | 36* | -23 | -52 | x | 53*
O=C(O)c1ccncc1.O=C(O)c1ccncc1.[NH2-].[NH2-].[Pt] | x | x | x | -14 | 51* | x
CC1Cc2ccccc2N1Cc1nc2cc(Cl)ccc2c(=O)[nH]1 (centres undefined) | 65* | -1 | 61* | 22 | 14 | 1
O=C(Nc1ccccc1)C1=C(c2ccccc2)S(=O)(=O)CCS1(=O)=O | 64* | -8 | 45* | -89 | 46* | x
CCCCOC(=O)c1cc(C)nc2ccc(Br)cc12 | 101* | 7 | 31* | 46 | 20 | 4
CCC(C)(C)n1nnnc1C(C(C)C)N(Cc1ccccc1)Cc1cc2cc(C)c(C)cc2[nH]c1=O (centres undefined) | x | x | x | 20 | 11 | x
COc1ccc(CN(C(=O)c2nsc(Cl)c2Cl)C(C(=O)NC2CCCC2)c2ccc(OC)cc2)cc1 (centres undefined) | -36 | 33* | -17 | 34 | 7 | 23*
Cc1ccc(S(=O)(=O)C2CS(=O)(=O)CC2O)cc1 (centres undefined) | 4 | 4 | 7 | 6 | 9 | -2
COc1cccc(NC(=O)CSc2nnnn2-c2ccc(C)c(C)c2)c1 | x | x | x | -67 | 8 | x
CCn1cc(C(=O)N2CCC(c3ncncc3-c3ccncc3)CC2)c(C)n1 | x | x | x | 2 | x | x
CCc1c(C)sc2nc(C(C)C)n3c(=O)n(Cc4cccnc4)nc3c12 | x | x | x | 19 | x | x
SMILES | NPY1 pot ag | NPY Y1 blocker | NPY2 pot ag | EP2 mod | EP2 antag | NPY-Y2 antag
Nc1nc(CN2CCCCCC2)nc(Nc2ccccc2)n1 | -12 | -1 | -2 | 1 | 3 | -3
COC(=O)c1cn(C(=O)OC)c2ccccc12 | -1 | 4 | -3 | 10 | 7 | 1
CCN(CC)c1ccc2c(C)c(I)c(=O)oc2c1 | x | x | x | -33 | 11 | x
CCOC(=O)c1cc(-c2ccccc2)nc2ccc(C)cc12 | -30 | x | -12 | 66* | 4 | x
COc1cccc(C(=O)N2N=C(c3cccc(OC)c3)CC2(O)C(F)(F)F)c1 (centres undefined) | -6 | 2 | -16 | 11 | 5 | 2
O=S(=O)(Nc1ccc(N=Nc2ccc(O)c3ccccc23)cc1)c1ccccc1 | 73* | -13 | 62* | -85 | 14 | -8
Cc1cccc(NC(=O)CSc2nnc(C3CCCCC3)n2C)c1 | x | x | x | 6 | 7 | x
COC(=O)CN1C(c2cccc(Cl)c2)=Nc2ccc(Cl)cc2C1c1ccccc1 (centres undefined) | -43 | 39* | -21 | 41 | 5 | 28*
COc1ccc(C(=O)NC(=S)Nc2cccc(NC(=O)c3ccco3)c2)cc1[N+](=O)[O-] | -3 | 11 | -13 | -2 | 15 | 0
Cc1cc2cc(CN(C3CCCC3)C(c3nnnn3Cc3ccco3)C(C)C)c(=O)[nH]c2cc1C (centres undefined) | x | x | x | 5 | 13 | x
O=C1NC2(CCN(C(=O)c3ccc(CN4CCCC4)o3)CC2)Nc2ccccc21 | x | x | x | -17 | 8 | x
O=C1CCCN1c1ccc(S(=O)(=O)NCC2CC3CCC2C3)cc1 (centres undefined) | x | x | x | -75 | 9 | x
CC1=NN(C(=O)COc2cc(C)ccc2C(C)C)C(O)(c2ccccc2)C1 (centres undefined) | 11 | x | 0 | 61* | 3 | x
COc1ccc(S(=O)(=O)N2CCCC(C(=O)Nc3ccc(NC(C)=O)cc3)C2)cc1 (centres undefined) | x | x | x | -45 | 3 | x
O=C(CN1CCC(C(=O)c2cccc(Cl)c2)CC1)Nc1cccc(C(=O)O)c1 | 8 | -1 | 1 | 41 | 26 | x
CCOc1cc(NC(=O)c2ccco2)c(OCC)cc1NC(=O)c1ccc(F)cc1 | x | x | x | -29 | 19 | x
CC1(C)CC(N(Cc2ccccc2)Cc2ncc[nH]2)CC(C)(C)N1 | x | x | x | -1 | 11 | x
COCCNC(=O)c1c[nH]c2ccc(S(=O)(=O)N3CCc4ccccc43)cc2c1=O | 21 | -9 | 15 | -38 | 4 | x
COc1ccc(NC(=O)/C=C/C(=O)O)c(OC)c1 | -8 | x | -17 | 75* | 3 | x
CNCc1ccccc1OCC(=O)Nc1ccccc1OC | 105* | -1 | 37* | 27 | 6 | 6
COc1ccc(C2C(C#N)=C(C)NC3=C2C(=O)c2ccccc23)cc1 (centres undefined) | 11 | 5 | -2 | -8 | 49* | 1
CNc1oc(-c2ccc(C)cc2)nc1P(=O)(c1ccccc1)c1ccccc1 | 3 | 8 | 17 | 61* | 8 | 4
CN(C)c1ncnc2c1ncn2CCn1cnc2c(N(C)C)ncnc21 | x | x | x | 29 | 46* | x
Nc1ccc(-c2cc(-c3ccc(N)cc3)nc(-c3ccccc3)n2)cc1 | 46* | -8 | 39* | -8 | 5 | -5
N=c1n(CCN2CCCCC2)c2ccccc2n1CC(O)c1cccc(Br)c1 (centres undefined) | -39 | 41* | -20 | -5 | 18 | 32*
Cc1cc(C)c2[nH]c(=O)c(C(c3nnnn3CC3CCCO3)N3CCc4ccccc4C3)cc2c1 (centres undefined) | x | x | x | -6 | 7 | x
CCN(CC)CCN1C(=O)C(=O)/C(=C(\O)c2cc(C)ccc2C)C1c1ccncc1 (centres undefined) | x | x | x | 7 | 10 | x
